What was measured:
[1] = biological target: T1, Fatty acid synthase (Homo sapiens, UniProt P49327); assay: Inhibition of FAS thioster domain (unknown origin)
In short: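 Human FAS-TE (500 nM) in 100 mM Tris-HCl, 50 mM NaCl, pH 7.4, preincubated 30 min at 37 °C with compound (0.32–100 µM and/or 0.08–10 µM final, DMSO). Reaction started with 4-methylumbelliferyl heptanoate. Fluorescence (350/450 nm) read every 5 min for 60 min, substrate-only background. IC50 by four-parameter fit; triplicate.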
Target sequence in this assay (P49327 whole entry, the tested form may be a part): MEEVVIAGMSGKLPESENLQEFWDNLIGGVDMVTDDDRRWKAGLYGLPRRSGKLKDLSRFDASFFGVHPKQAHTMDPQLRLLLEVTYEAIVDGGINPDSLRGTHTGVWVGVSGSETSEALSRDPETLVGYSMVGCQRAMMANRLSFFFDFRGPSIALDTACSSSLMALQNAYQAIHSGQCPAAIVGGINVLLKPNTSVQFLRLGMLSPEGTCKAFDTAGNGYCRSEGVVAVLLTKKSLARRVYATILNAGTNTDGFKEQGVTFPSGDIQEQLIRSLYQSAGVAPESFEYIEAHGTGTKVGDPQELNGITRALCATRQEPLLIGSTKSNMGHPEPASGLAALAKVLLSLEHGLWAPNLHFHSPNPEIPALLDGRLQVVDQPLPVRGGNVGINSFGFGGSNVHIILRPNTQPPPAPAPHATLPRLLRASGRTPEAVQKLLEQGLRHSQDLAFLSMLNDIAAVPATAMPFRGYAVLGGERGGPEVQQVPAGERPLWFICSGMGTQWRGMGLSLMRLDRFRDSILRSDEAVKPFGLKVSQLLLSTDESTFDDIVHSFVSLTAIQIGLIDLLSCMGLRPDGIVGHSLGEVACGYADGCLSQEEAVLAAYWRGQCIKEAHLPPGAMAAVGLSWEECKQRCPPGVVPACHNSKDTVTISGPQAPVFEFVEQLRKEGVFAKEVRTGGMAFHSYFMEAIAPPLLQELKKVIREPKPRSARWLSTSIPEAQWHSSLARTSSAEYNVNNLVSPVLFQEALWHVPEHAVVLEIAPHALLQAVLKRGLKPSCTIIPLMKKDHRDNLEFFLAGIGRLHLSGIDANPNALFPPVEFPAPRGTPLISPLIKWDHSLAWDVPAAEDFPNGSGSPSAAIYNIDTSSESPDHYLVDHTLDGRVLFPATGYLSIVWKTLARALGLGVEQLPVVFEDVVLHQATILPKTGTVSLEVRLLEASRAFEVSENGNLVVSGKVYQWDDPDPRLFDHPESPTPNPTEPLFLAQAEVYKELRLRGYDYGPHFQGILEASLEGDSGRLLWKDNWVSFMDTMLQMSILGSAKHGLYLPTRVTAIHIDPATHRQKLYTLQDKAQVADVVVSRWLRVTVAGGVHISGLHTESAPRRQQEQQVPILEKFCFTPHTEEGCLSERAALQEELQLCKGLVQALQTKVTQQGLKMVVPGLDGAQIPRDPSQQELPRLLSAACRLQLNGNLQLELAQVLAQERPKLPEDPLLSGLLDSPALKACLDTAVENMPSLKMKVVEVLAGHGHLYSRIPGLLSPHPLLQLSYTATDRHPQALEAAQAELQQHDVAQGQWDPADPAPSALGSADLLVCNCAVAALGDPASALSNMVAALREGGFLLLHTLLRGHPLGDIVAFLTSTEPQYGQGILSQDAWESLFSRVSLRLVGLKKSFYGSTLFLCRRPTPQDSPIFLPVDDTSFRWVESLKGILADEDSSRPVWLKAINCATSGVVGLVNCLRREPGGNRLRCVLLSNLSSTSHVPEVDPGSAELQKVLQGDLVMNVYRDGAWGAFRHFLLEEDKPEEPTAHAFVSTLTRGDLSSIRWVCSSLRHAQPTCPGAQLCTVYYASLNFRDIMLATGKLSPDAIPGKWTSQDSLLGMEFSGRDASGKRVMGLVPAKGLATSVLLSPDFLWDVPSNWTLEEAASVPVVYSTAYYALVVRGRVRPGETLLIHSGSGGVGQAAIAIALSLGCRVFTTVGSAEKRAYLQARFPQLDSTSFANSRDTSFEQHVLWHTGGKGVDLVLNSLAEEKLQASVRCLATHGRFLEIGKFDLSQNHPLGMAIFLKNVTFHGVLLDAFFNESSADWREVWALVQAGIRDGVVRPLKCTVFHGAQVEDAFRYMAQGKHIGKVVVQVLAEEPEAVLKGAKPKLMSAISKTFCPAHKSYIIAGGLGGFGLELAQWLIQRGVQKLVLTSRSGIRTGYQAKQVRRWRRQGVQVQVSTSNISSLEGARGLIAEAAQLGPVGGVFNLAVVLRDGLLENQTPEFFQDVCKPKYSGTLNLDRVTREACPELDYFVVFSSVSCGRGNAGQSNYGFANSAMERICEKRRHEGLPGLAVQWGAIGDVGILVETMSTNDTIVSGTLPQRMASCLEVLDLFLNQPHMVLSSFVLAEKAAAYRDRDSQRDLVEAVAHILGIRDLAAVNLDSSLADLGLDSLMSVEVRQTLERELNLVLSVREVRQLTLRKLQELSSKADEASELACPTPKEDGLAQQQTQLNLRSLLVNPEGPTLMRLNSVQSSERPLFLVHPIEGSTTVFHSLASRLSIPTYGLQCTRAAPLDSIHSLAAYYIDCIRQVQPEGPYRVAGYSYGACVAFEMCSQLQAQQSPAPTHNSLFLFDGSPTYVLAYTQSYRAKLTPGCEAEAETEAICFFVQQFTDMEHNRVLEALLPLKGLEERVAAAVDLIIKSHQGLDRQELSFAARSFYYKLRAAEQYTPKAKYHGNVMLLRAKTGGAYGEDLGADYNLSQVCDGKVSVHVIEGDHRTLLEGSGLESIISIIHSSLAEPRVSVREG

[2] = biological target: T1, Fatty acid synthase; assay: Inhibition of human FAS thioster domain preincubated for 30 mins followed by 4-methylumbelliferyl heptanoate substrate addition measured every 5 mins for 60 mins by fluorescence assay
Target sequence in this assay (P49327 whole entry, the tested form may be a part): as above

[3] = biological target: T2, Proteasome Macropain subunit MB1 (Homo sapiens, UniProt P28074); assay: Inhibition of chymotrypsin-like activity of 20S proteasome in human red blood cells pretreated for 20 mins followed by Suc-Leu-Leu-Val-Tyr-AMC substrate addition by fluorescence assay; format: cell-based
T2 sequence (P28074 whole entry): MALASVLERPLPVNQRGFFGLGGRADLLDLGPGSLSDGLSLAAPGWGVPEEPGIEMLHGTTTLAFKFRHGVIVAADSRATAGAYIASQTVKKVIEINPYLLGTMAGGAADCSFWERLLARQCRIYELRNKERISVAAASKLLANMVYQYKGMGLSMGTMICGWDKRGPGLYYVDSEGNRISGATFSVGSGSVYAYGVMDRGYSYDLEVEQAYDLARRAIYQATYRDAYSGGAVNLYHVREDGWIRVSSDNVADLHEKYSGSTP
In short: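 20S proteasome (50 ng) from human erythrocytes, preincubated 20 min at 37 °C in 20 mM Tris pH 7.5 with inhibitor series. AMC substrate then added: 10 µM Suc-LLVY for chymotrypsin-like, 20 µM Boc-LRR for trypsin-like, 20 µM Z-LLE for caspase-like. Hydrolysis followed at 360/460 nm for 600 s; the linear rate was fitted to a four-parameter curve for IC50. Triplicate.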

[4] = test system: HeLa; assay: Cytotoxicity against human HeLa cells assessed as reduction in cell viability after 24 hrs by MTT assay; format: functional, cell-based
In short: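 HeLa cells grown in DMEM with 10% FBS were seeded at 5000/well and left overnight. MTT was then added for 4 h, the formazan dissolved in DMSO and A570 read. IC50 came from dose-response curves; mean ± SEM of three independent experiments.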

[5] = Half life in DMEM medium at 5 uM in absence of 5% FBS by HPLC method; format: physicochemical
In short: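 Compound diluted from DMSO stock to 5 µM final in DMEM (pH 7.5) and held at 37 °C under 5% CO2. Aliquots taken at intervals and quenched with pH 2.0 phosphate buffer. Remaining β-lactone quantified by C18 HPLC integration against initial compound. Run in triplicate.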

[6] = Half life in DMEM medium at 5 uM in presence of 5% FBS by HPLC method; format: physicochemical; details: cattle
In short: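 Compound at 5 µM final in DMEM with 5% FBS at 37 °C, 5% CO2. Aliquots quenched with pH 2.0 phosphate buffer plus acetonitrile and vortexed to precipitate serum protein. Clear supernatant analysed by C18 HPLC as % β-lactone remaining versus initial. Triplicate.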

[7] = biological target: T1, Fatty acid synthase; assay: Competitive inhibition of human FAS thioster domain in MCF cells preincubated for 30 mins followed by TAMRA-N3 labelled (S)-4-ethynylbenzyl 2-((S)-2-(benzyloxycarbonylamino)-6-((2R,3S)-3-hexyl-4-oxooxetane-2-carboxamido)hexanamido)propanoate probe addition after 30 mins […]; format: cell-based
In short: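 MCF-7 cells at 80–90% confluency in serum-free medium, pre-incubated 30 min at 37 °C with competitor (10 → 100 µM, 1–10-fold excess over probe; DMSO ≤0.1%). Alkyne probe then added at 10 µM final for 30 min. Cells lysed in NP-40/deoxycholate, protein normalized by BCA, clicked to TAMRA-N3 (CuSO4/TCEP/TBTA, 1–1.5 h RT), resolved by SDS-PAGE, read by in-gel fluorescence.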
Target sequence in this assay (P49327 whole entry, looked up, the tested form may be a part): as the sequence (P49327 whole entry, the tested form may be a part) above

Row | IC50 [2] [nM] | IC50 [3] [nM] | SMILES | also measured
1 | – | – | CC(C)C[C@@H]1C(=O)O[C@H]1C(=O)NCCC[C@H](NC(=O)[C@H](C)NC(=O)OCc1ccccc1)C(=O)OCc1ccccc1 | IC50 [1]: 160 to 4000 nM
2 | 3110 | – | CCCCCC[C@@]1(C)C(=O)O[C@@H]1C(=O)NCCCC[C@H](NC(=O)[C@H](C)NC(=O)OCc1ccccc1)C(=O)OCc1ccccc1 | –
3 | 1500 | 370 | CCCCCC[C@@H]1C(=O)O[C@H]1C(=O)NCCCC[C@H](NC(=O)OCc1ccccc1)C(=O)N[C@@H](C)C(=O)OCc1ccccc1 | IC50 [4]: 45800 nM; t1/2 [5]: 20 min; t1/2 [6]: < 3 min; inhibition [7]: Dose-dependent effect
4 | 3980 | 260 | C#Cc1ccc(COC(=O)[C@H](C)NC(=O)[C@H](CCCCNC(=O)[C@@H]2OC(=O)[C@H]2CCCCCC)NC(=O)OCc2ccccc2)cc1 | –
5 | 4810 | – | CCCCCC[C@@H]1C(=O)O[C@H]1C(=O)NCCCC[C@H](NC(=O)[C@H](C)NC(=O)c1ccc(Br)cc1)C(=O)OCc1ccccc1 | –
6 | 1190 | – | CCCCCC[C@@]1(C)C(=O)O[C@H]1C(=O)NCCCC[C@H](NC(=O)[C@H](C)NC(=O)OCc1ccccc1)C(=O)OCc1ccccc1 | –
7 | 12600 | 2710 | CCCCCC[C@H]1C(=O)O[C@@H]1C(=O)NCCCC[C@H](NC(=O)OCc1ccccc1)C(=O)N[C@@H](C)C(=O)OCc1ccccc1 | –
8 | 5550 | 510 | CCCCCC[C@@H]1C(=O)O[C@H]1C(=O)NCCCC[C@@H]1NC(=O)N([C@@H](C)C(=O)OCc2ccccc2)C1=O | –
9 | – | > 100000 | CCCCCCCCCCC[C@@H](C[C@@H]1OC(=O)[C@H]1CCCCCC)OC(=O)[C@H](CC(C)C)NC=O [ORLISTAT] | –
10 | 4350 | 700 | CCCCCC[C@@H]1C(=O)O[C@H]1C(=O)NCCC[C@H](NC(=O)[C@H](C)NC(=O)OCc1ccccc1)C(=O)OCc1ccccc1 | IC50 [1]: 160 to 4000 nM
11 | 2610 | – | CCCCCC[C@]1(C)C(=O)O[C@H]1C(=O)NCCCC[C@H](NC(=O)[C@H](C)NC(=O)OCc1ccccc1)C(=O)OCc1ccccc1 | t1/2 [5]: 70 min; t1/2 [6]: 120 min
12 | – | – | CCC[C@@H]1C(=O)O[C@H]1C(=O)NCCC[C@H](NC(=O)[C@H](C)NC(=O)OCc1ccccc1)C(=O)OCc1ccccc1 | IC50 [1]: 160 to 4000 nM
